Data reported in article PMC8451882 (British Journal of Clinical Pharmacology, 2021).
Where “and” joins values, the source holds several entries; their conditions need not be identical. Equal values may be shown once.

Experiments:
Multiple ascending dose = assay type: in vivo, human
Method in brief: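 MAD study in healthy men and women: oral doses of 50, 100 or 200 mg or placebo (6:3), given with food; first dose on day 1. Plasma (K3EDTA) sampled 0.5–48 h after the first dose. Test compound measured by liquid–liquid extraction and LC-MS/MS, calibration range 1.00–1000 ng/mL. Linearity judged from dose-normalised concentration–time profiles.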

Single ascending dose = assay type: in vivo, human
Method in brief: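 SAD study in healthy volunteers: micronised drug in hard-gelatine capsules without excipients, given orally after an overnight fast of at least 8 h (1, 3, 30, 100, 300, 600 mg), or 100 mg after a high-fat high-calorie breakfast. Plasma (K3EDTA) sampled 0.5–48 h after dosing and assayed by LC-MS/MS (1.00–1000 ng/mL). Parameters derived by noncompartmental analysis.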

[1] = Population compartmental PK model; assay type: in vivo, human
Method in brief: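 Pooled first-dose plasma concentrations (816 samples) from 39 healthy volunteers, SAD (fasted 1–600 mg; fed 100 mg) and MAD (fed 50–200 mg). Analysed in NONMEM 7.3 with ADVAN9 and first-order conditional estimation. 1- and 2-compartment models tested, with first-order absorption with or without lag time or transit compartments. IIV log-normal. Visual predictive checks used 500 simulations. Reported as estimate (% RSE).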

[2] = Safety and tolerability, MAD study; assay type: in vivo, human; settings: healthy volunteers, doses up to 200 mg BID for 7 days
Method in brief: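 Single-centre, randomised, double-blind, placebo-controlled MAD study: 22 healthy men and women dosed with food, single dose on day 1, then BID (50, 100, 200 mg) or OD (100 mg) on days 3–9. Active and placebo assigned 6:3. Safety and tolerability assessed before and after dosing and at various time points.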

[3] = Safety and tolerability, SAD study; assay type: in vivo, human; settings: healthy volunteers, single oral dose up to 600 mg
Method in brief: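 First-in-human, single-centre, randomised, double-blind, placebo-controlled interleaved-cohort study: 17 healthy men and women in 2 cohorts with 4 periods each. Single oral doses from 1 to 600 mg given fasted, at least 14 days apart. Safety and tolerability assessed before and after dosing and at various time points.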

metabolic enzyme = test: In vitro enzymology studies, time-dependent metabolic enzyme inhibition; assay type: in vitro ADME; settings: RO5459072 and its metabolites; data held on files at Roche
[4] = Excretion after intravenous dose in rats; assay type: in vivo; settings: data held on files at Roche
cathepsin‐S = test: Inhibition of cathepsin-S enzyme activity throughout the dosing interval; assay type: in vivo, human; settings: 50 mg dose
Solubility = assay type: physicochemical
human P‐gp = human P‐gp (Homo sapiens, UniProt P08183); test: In vitro P-gp transport studies; assay type: in vitro ADME; settings: up to RO5459072 concentrations of 100 μM; data held on files at Roche
[5] = BCS/BDDCS classification and permeability; assay type: physicochemical
[6] = interindividual variability, CV% (% RSE) [shrinkage]

Sequence of human P‐gp (P08183 whole entry): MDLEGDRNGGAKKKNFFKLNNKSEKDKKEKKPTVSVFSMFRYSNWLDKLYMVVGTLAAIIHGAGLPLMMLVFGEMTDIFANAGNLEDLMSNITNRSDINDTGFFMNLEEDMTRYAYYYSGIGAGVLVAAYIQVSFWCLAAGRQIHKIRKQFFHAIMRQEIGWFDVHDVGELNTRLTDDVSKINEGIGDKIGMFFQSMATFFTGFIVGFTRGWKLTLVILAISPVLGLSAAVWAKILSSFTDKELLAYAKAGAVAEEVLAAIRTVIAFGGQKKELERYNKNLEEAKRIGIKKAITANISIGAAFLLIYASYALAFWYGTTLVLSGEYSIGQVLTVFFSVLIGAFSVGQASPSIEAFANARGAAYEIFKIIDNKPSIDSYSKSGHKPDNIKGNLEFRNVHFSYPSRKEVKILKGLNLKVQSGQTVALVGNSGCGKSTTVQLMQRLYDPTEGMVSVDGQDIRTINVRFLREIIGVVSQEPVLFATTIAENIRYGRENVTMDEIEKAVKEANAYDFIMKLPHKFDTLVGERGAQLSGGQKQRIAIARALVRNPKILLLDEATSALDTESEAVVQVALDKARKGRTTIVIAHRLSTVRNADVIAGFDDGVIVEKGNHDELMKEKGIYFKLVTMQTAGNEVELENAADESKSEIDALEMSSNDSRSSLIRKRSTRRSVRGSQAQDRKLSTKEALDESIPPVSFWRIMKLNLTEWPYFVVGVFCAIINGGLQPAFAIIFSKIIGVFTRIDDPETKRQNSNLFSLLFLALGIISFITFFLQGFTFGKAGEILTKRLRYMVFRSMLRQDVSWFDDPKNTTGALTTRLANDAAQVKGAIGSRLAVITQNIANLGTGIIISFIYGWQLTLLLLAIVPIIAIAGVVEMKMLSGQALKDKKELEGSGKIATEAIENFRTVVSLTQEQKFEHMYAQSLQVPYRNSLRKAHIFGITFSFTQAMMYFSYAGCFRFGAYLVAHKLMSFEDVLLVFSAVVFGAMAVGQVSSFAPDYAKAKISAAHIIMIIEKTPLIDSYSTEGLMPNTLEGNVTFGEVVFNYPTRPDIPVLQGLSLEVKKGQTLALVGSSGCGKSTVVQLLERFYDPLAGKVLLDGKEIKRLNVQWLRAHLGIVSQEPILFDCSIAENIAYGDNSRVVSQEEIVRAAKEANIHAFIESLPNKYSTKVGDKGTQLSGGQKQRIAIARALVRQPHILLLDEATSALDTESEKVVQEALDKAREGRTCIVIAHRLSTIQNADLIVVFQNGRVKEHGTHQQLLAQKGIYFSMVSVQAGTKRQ

Compound: Cn1cc(-c2ccc(S(=O)(=O)[C@@H]3C[C@@H](C(=O)NC4(C#N)CC4)N(C(=O)C4(C(F)(F)F)CC4)C3)c(C(F)(F)F)c2)cn1 [RO5459072]
- half-life (Multiple ascending dose; both, human, plasma, oral, average estimated terminal half-lives, fed, 50 mg, 100 mg, 200 mg doses): 480 to 600 min
- PK linearity (Multiple ascending dose; fed condition from 50 to 100 mg): linear
- Tmax (Single ascending dose; both, human, plasma, oral, 100 mg, Tmax, fed): 5 h
- half-life (Single ascending dose; both, human, plasma, oral, 600 mg, noncompartmental analysis apparent terminal half-life, fasted, highest doses between 100 and 600 mg): 780 to 960 min
- increase in systemic exposure with dose (Single ascending dose; fasted, doses <10 mg): more than dose proportional
- increase in systemic exposure with dose (Single ascending dose; fasted, doses >30 mg): less than dose proportional
- Tmax delay fed versus fasted (Single ascending dose; fed later than fasted): approximately 1 hour
- decrease of estimated average half-life by food (noncompartmental analysis) (Single ascending dose; fed versus fasted): approximately 4 hours
- CL/F, apparent total clearance ([1]; fasted and fed conditions, estimate (% RSE)): 9.38 (3.65) L h^−1
- kaFaPI, first-order absorption rate constant of the proximal intestine ([1]; fasted, doses > 3 mg (10 to 600 mg), estimate (% RSE)): 2.05 h^−1 and 2.05 (6.29) h^−1
- kaFaDI, first-order absorption rate constant of the distal intestine ([1]; fasted, doses > 3 mg, estimate (% RSE)): 0.065 h^−1 and 0.065 (9.31) h^−1
- apparent fraction of the total dose absorbed from the distal intestine ([1]; fasted, on average for doses between 10 and 600 mg): ~ 16%
- IIV of D50 [1, 6]: 38.5% (27.3) [40.9%] CV%
- IIV of FFaDI [1, 6]: 32.1% (38.9) [41.0%] CV%
- IIV of Vc/F [1, 6]: 24.0% (15.0) [14.6%] CV%
- IIV of kaFaPI for doses > 3 mg [1, 6]: 33.8% (13.8) [2.44%] CV%
- IIV of kaFe [1, 6]: 39.2% (14.8) [4.21%] CV%
- tolerability [2]: tolerated similarly to placebo
- tolerability [3]: similarly tolerated to placebo
- time-dependent metabolic enzyme inhibition (metabolic enzyme): absence
- fraction of dose found unchanged in the faeces [4]: 50%
- inhibition of cathepsin-S enzyme activity in average throughout the dosing interval (cathepsin‐S): about 93%
- solubility (Solubility): < 20 µg/mL
- saturability of human P-gp (human P‐gp): not saturable
- Biopharmaceutics Classification System class [5]: 2
- permeability [5]: highly permeable
